How the values were obtained:
[1] = target: Norepinephrine transporter (Rattus norvegicus, UniProt Q9WTR4); assay: Inhibition of uptake of tritiated norepinephrine (NE) in rat synaptosomes; assay type: subcellular, Brain
Mus musculus [2] = organism: Mus musculus; assay: Gross behavioral effects ascertained in mice; W indicates weak stimulant or depressant activity of little significance.; assay type: functional, organism-based
Summary of the method: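 Male Swiss Webster mice, 18–24 g, three per dose, given ip doses of 1, 3, 10, 30, 100 and 300 mg/kg. Observed for gross behavior and held for 4 days. Scored as weak (W), stimulant (S), depressant (D) or convulsant (C).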

Mus musculus [3] = organism: Mus musculus; assay: Antagonism of tetrabenazine (TBZ)-induced depression measured in mice by motor activity; assay type: functional; conditions: Mus musculus; read-out: ED50
Summary of the method: (§1)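 Nonfasted male Swiss Webster mice, 18–24 g, ten per dose level and in saline controls. Test compound given ip 30 min before tetrabenazine 32 mg/kg ip; dose expressed as free base. Motor activity and ptosis scored. Control response ≤90% corrected by Abbott's formula.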

Mus musculus [4] = organism: Mus musculus; assay: Antagonism of tetrabenazine (TBZ)-induced depression in mice measured for ptosis; assay type: functional; conditions: Mus musculus; read-out: ED50; summary of the method: as §1
[5] = target: Sodium-dependent dopamine transporter (Rattus norvegicus, UniProt P23977); assay: Inhibition of the uptake of tritiated dopamine (DA) in rat synaptosomes; assay type: subcellular, Brain
Sequence of Sodium-dependent dopamine transporter (P23977 whole entry): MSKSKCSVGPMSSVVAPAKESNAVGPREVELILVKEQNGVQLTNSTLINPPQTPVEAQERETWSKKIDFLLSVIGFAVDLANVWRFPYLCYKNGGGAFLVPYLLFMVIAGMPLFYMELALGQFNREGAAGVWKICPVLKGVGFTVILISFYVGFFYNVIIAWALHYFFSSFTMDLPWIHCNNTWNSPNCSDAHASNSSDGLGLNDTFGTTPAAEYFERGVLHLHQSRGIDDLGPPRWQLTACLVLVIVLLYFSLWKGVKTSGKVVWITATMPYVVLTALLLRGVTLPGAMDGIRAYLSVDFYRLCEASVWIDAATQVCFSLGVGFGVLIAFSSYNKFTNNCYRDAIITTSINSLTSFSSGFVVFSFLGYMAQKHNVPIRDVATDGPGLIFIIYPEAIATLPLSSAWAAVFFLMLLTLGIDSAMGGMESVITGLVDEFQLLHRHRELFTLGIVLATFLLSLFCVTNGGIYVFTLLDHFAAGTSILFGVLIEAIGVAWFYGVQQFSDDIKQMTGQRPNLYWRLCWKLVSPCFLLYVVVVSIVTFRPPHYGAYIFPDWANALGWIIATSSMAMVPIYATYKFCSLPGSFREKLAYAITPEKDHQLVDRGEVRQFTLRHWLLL

[6] = target: Sodium-dependent dopamine transporter (Rattus norvegicus) (UniProt P23977); assay: Ability to inhibit the uptake of [3H]dopamine (DA) 0.1 uM concentration at rat brain synaptosomes; assay type: functional, subcellular
Sequence of Sodium-dependent dopamine transporter (Rattus norvegicus) (P23977 whole entry): as above
Summary of the method: (§2)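 Male Wistar rat brain synaptosomes (P2 fraction): hypothalamus for NE, striatum for DA, cerebral cortex for 5-HT. Buffer is Tris- or HEPES-buffered salt medium with glucose, ascorbate and nialamide, pH 7.4 at 37 °C. Preincubated 10 min at 37 °C with compound. Uptake started with [3H]NE 100–300 nM, [3H]DA 50–300 nM or [3H]5-HT 100–200 nM, incubated 3 min (DA) or 6–10 min (NE, 5-HT). Blanks held on ice. Filtered, counted by scintillation.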

[7] = target: Sodium-dependent serotonin transporter (Rattus norvegicus) (UniProt P31652); assay: Ability to inhibit the uptake of [3H]- serotonin(5-HT) 0.1 uM concentration at rat brain synaptosomes; assay type: functional, subcellular; summary of the method: as §2
Sequence of Sodium-dependent serotonin transporter (Rattus norvegicus) (P31652 whole entry): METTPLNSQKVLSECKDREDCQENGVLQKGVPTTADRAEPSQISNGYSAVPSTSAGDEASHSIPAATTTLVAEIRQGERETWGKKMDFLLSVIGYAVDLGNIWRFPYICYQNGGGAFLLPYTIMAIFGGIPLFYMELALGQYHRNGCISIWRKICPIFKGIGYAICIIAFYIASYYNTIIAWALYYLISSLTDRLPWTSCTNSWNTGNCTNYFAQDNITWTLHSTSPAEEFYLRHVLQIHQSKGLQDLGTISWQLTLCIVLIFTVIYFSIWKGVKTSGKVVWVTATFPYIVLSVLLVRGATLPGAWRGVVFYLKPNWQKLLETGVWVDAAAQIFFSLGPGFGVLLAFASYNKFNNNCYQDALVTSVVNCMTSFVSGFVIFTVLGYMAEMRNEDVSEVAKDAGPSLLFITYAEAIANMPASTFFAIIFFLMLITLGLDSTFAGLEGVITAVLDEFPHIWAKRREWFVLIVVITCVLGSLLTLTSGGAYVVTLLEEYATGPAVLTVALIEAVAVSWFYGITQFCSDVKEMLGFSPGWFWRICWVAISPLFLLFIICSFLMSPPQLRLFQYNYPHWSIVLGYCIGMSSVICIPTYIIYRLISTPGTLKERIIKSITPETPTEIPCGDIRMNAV

[8] = target: D(2) dopamine receptor (Rattus norvegicus) (UniProt P61169); assay: Binding affinity towards dopamine receptor D2 at 1.0 uM concentration
Sequence of D(2) dopamine receptor (Rattus norvegicus) (P61169 whole entry): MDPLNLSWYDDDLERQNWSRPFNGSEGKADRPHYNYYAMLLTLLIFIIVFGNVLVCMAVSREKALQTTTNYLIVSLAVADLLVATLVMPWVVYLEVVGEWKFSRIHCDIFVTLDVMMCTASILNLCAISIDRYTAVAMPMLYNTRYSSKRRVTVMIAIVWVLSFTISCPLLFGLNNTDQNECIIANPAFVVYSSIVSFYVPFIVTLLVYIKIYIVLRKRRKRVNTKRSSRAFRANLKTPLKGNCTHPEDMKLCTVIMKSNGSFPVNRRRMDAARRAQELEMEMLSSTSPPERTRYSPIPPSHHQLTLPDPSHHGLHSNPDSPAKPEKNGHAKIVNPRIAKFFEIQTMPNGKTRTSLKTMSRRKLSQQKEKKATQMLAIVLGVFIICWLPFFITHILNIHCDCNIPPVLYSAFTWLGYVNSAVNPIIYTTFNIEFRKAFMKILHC
Summary of the method: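 Rat brain crude synaptic membranes in 20 mM NaHEPES pH 7.5. Ligands: α1 cortex […] 0.4 nM, nonspecific with (-)-NE 100 μM, 30 min at 25 °C. […] D2 striatum [3H]spiperone 0.05 nM with (+)-butaclamol 1 μM, 45 min at 37 °C. S1 cortex [3H]5-HT 1 nM plus glutathione and MgCl2, with 5-HT 10 μM, 20 min at 37 °C. […] Samples filtered on GF/B and counted.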

Sequence of Norepinephrine transporter (Q9WTR4 whole entry): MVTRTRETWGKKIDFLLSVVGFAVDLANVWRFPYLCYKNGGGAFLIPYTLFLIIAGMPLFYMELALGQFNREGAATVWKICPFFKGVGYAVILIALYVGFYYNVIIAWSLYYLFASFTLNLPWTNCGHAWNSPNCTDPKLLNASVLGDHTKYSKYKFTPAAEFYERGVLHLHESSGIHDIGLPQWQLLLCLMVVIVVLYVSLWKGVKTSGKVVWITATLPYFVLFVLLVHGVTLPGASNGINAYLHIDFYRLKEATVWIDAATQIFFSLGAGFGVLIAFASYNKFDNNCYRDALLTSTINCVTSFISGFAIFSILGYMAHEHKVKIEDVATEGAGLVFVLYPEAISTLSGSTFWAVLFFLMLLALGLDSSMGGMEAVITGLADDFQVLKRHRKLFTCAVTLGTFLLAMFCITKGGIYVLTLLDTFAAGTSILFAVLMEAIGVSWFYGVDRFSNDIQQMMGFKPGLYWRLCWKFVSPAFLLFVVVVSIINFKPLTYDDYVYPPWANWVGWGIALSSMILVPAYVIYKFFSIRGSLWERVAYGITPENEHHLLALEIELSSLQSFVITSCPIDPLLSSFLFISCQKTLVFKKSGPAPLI

Row | SMILES | Ki [1] | behavior (Mus musculus [2]) | ED50 (Mus musculus [3]) | ED50 (Mus musculus [4]) | Ki [5] | inhibition [6] | inhibition [7] | inhibition [8]
1 | Clc1ccc([C@@H]2CN3CCC[C@H]3c3ccccc32)cc1Cl | 16 nM | Weak | ~41 mg/kg | 8 mg/kg | 30.8 nM |  |  | 
2 | CN1Cc2c(N)cccc2C(c2ccccc2)C1 (configuration not stated) [NOMIFENSINE] |  | Partial stimulant | 0.18 mg/kg | 0.11 mg/kg |  |  |  | 
3 | Br.COc1ccc([C@@H]2CN3CCC[C@@H]3c3ccccc32)cc1 | 0.79 nM | Weak | 0.27 mg/kg | 0.03 mg/kg | 5.2 nM |  |  | 
4 | FC(F)(F)c1cccc([C@@H]2CN3CCC[C@@H]3c3ccccc32)c1 (stereo in doubt; (+)-37b) | 1.5 nM |  |  |  | 25.7 nM |  |  | 
5 | Br.Brc1ccccc1[C@@H]1CN2CCC[C@@H]2c2ccccc21 | 1.5 nM |  | ~0.6 mg/kg | ~1 mg/kg | 26.5 nM |  |  | 
6 | FC(F)(F)c1ccc2c(c1)[C@H]1CCCN1C[C@H]2c1ccccc1 | 3.1 nM |  |  |  | 11.2 nM |  |  | 
7 | O=C(Nc1ccccc1)Nc1ccc([C@@H]2CN3CCC[C@@H]3c3ccccc32)cc1 | 117 nM |  |  |  | 24.5 nM |  |  | 
8 | O[C@]1(c2ccccc2)CN2CCC[C@H]2c2ccccc21 | 8.1 nM | Weak | 8.4 mg/kg | 1.6 mg/kg | 28.5 nM |  |  | 
9 | Br.O=[N+]([O-])c1ccc([C@@H]2CN3CCC[C@@H]3c3ccccc32)cc1 | 3.4 nM | Weak | 0.17 mg/kg | 0.08 mg/kg | 94.2 nM |  |  | 
10 | FC(F)(F)c1ccc([C@@H]2CN3CCC[C@@H]3c3ccccc32)cc1 | 10.6 nM |  | > 3 mg/kg | ~2 mg/kg | 128 nM |  |  | 
11 | Fc1cccc(Cl)c1[C@@H]1CN2CCC[C@@H]2c2ccccc21 | 11.5 nM |  | > 3 mg/kg | > 3 mg/kg | 279 nM |  |  | 
12 | CCn1cc(C(=O)O)c(=O)c2ccc(Cc3ccccc3)nc21 [AMFONELIC ACID] | 41.1 nM |  |  |  | 7.2 nM |  |  | 
13 | Cc1ccccc1[C@@H]1CN2CCC[C@@H]2c2ccccc21 | 5.6 nM |  | ~1 mg/kg | ~1 mg/kg | 117 nM |  |  | 
14 | FC(F)(F)c1cccc([C@@H]2CN3CCC[C@@H]3c3cccc(Cl)c32)c1 | ~100 nM |  |  |  |  | 8% | 5% | 
15 | Clc1cccc2c1[C@H](c1ccccc1)CN1CCC[C@H]21 | 11.6 nM |  |  |  | 25.3 nM |  |  | 
16 | Clc1ccc([C@@H]2CN3CCC[C@@H]3c3ccccc32)c(Cl)c1 |  |  | ~2 mg/kg | ~1 mg/kg |  |  |  | 
17 | Br.COc1ccc([C@@H]2CN3CCC[C@H]3c3ccccc32)cc1 | 27.6 nM | Weak | ~50 mg/kg | 3 mg/kg | 119 nM |  |  | 
18 | Br.Oc1ccccc1[C@@H]1CN2CCC[C@@H]2c2ccccc21 | 8.8 nM | Weak | > 3 mg/kg | ~2 mg/kg | 360 nM |  |  | 
19 | COc1ccc2c(c1)[C@H]1CCCN1C[C@H]2c1ccccc1 | 2.2 nM |  |  |  | 2.8 nM |  |  | 
20 | CSc1ccccc1[C@@H]1CN2CCC[C@@H]2c2ccccc21 |  |  | ~0.6 mg/kg | ~0.6 mg/kg |  |  |  | 
21 | Br.c1ccc2c(c1)[C@@H](C1CCCCC1)CN1CCC[C@@H]21 | 81 nM | Weak | 6.4 mg/kg | 1.9 mg/kg | 604 nM |  |  | 

Row | SMILES | Ki [1] | behavior (Mus musculus [2]) | ED50 (Mus musculus [3]) | ED50 (Mus musculus [4]) | Ki [5] | inhibition [6] | inhibition [7] | inhibition [8]
22 | C[C@@]12CCCN1C[C@H](c1ccc(Cl)cc1)c1ccccc12 | 3.8 nM | Weak | 6.8 mg/kg | 1.5 mg/kg | 7.6 nM |  |  | 
23 | Br.c1csc([C@H]2CN3CCC[C@H]3c3ccsc32)c1 | 14.6 nM | Weak | ~24 mg/kg | ~30 mg/kg | 39.8 nM |  |  | 
24 | Br.O[C@@]1(c2ccccc2)CN2CCC[C@H]2c2ccccc21 | 40.8 nM | Weak | ~25 mg/kg | 6.2 mg/kg | 258 nM |  |  | 
25 | NC(=O)c1ccc([C@@H]2CN3CCC[C@@H]3c3ccccc32)cc1 | 90.2 nM |  |  |  | 84.5 nM |  |  | 
26 | COc1ccc(NC(=O)Nc2ccc([C@@H]3CN4CCC[C@H]4c4ccccc43)cc2)cc1 | 15 nM |  |  |  | 8.8 nM |  |  | 
27 | FC(F)(F)c1cccc([C@@H]2CN3CCCC3c3cc(Cl)ccc32)c1 (some centres not stated) | 32.6 nM |  |  |  | 168 nM |  |  | 
28 | Br.F[C@]1(c2ccccc2)CN2CCC[C@H]2c2ccccc21 | 30.7 nM | Weak | ~3 mg/kg | 1.2 mg/kg |  | 26% | 6% | 
29 | CSc1ccc([C@@H]2CN3CCC[C@@H]3c3ccccc32)cc1 (stereo in doubt; (-)-48b) |  |  |  |  |  |  |  | 5%
30 | CCN1Cc2ccccc2C(c2ccccc2)C1 (configuration not stated) | 5.6 nM | Weak | ~10 mg/kg | ~10 mg/kg | 36.4 nM |  |  | 
31 | CCCCc1ccc([C@@H]2CN3CCC[C@@H]3c3ccccc32)cc1 | 29.9 nM | Weak | > 60 mg/kg | 9.1 mg/kg | 230 nM |  |  | 
32 | Br.Clc1ccc2c(c1)[C@H]1CCCN1C[C@H]2c1ccccc1 | 0.62 nM |  | ~0.3 mg/kg | ~0.5 mg/kg | 2.5 nM |  |  | 
33 | C[C@@]12CCCN1C[C@@H](c1ccc(Cl)cc1)c1ccccc12 | ~100 nM | Weak |  |  | ~100 nM |  | 21% | 
34 | c1ccc([C@H]2CN3CCCC[C@H]3c3ccccc32)cc1 | 13.7 nM | Weak | > 30 mg/kg | > 30 mg/kg | > 1000 nM |  |  | 
35 | c1ccc([C@H]2CN3CC[C@H]3c3ccccc32)cc1 | 6.3 nM |  | ~2 mg/kg | 1.25 mg/kg | 81.6 nM |  |  | 
36 | Clc1ccc([C@@H]2CN3CCC[C@H]3c3cc(Cl)ccc32)cc1 | 33.8 nM | Weak | > 100 mg/kg | ~37 mg/kg | 65.1 nM |  |  | 
37 | Br.Oc1ccc([C@@H]2CN3CCC[C@H]3c3ccccc32)cc1O | 22.3 nM | Partial stimulant | > 30 mg/kg | 1.8 mg/kg | 32.6 nM |  |  | 6%
38 | Br.CS(=O)(=O)c1ccc([C@@H]2CN3CCC[C@H]3c3ccccc32)cc1 |  | Weak | > 30 mg/kg | 17.7 mg/kg |  |  |  | 
39 | COc1cccc2c1[C@H](c1ccccc1)CN1CCC[C@H]21 | 11.5 nM | Weak | 10 mg/kg | 1.2 mg/kg | 12.3 nM |  |  | 
40 | N#Cc1ccc([C@@H]2CN3CCC[C@@H]3c3ccccc32)cc1 |  |  | ~2 mg/kg | ~2 mg/kg |  |  |  | 
41 | Br.Cn1ccc2c1[C@@H](c1ccccc1)CN1CCC[C@@H]21 | 7.5 nM | Weak | 2.4 mg/kg | ~0.75 mg/kg | 9.8 nM |  |  | 
42 | Clc1ccc([C@@H]2CN3CCC[C@H]3c3ccccc32)cc1 |  | Weak | 8.1 mg/kg | 5.4 mg/kg |  |  |  | 

Reference: ChEMBL document CHEMBL1123812, “Pyrroloisoquinoline antidepressants. 2. In-depth exploration of structure-activity relationships” (J Med Chem, 1987)
